According to paper PMC7416514 (Clinical & experimental metastasis, 2011):
Values joined by “and” are separate entries in the source; they are usually repeats but may differ in a detail not shown here. Equal values may be shown once.

Legend:
[1] = tested on: 231-BR cells; assay: MTT-based viability assay; assay type: cell-based; conditions: Homo sapiens, 48 h, read-out: IC50 viability of 231-BR cells
How it was run: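 231-BR cells in 10% FBS had continuous exposure to test compound over 1–100 nM for 48 h, then an MTT viability read-out. Viability is expressed as percent of vehicle control. There were three separate experiments with n = 4 per point; log10-transformed data went to mixed-model ANOVA with Dunnett post-hoc comparison.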

[2] = tested on: 231-BR cells; assay: Western blot of apoptotic markers and phosphorylated Histone H3; assay type: cell-based, human
How it was run: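 231-BR cells were treated with test compound at 5 or 10 nM for the indicated times, then lysed and run on SDS-PAGE with immunoblotting. Antibodies: PLK-1, phospho-histone H3, cleaved and total caspase 9, 8 and 3. Tubulin served as the loading control.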

[3] = Whole body autoradiography tissue uptake; assay type: in vivo, rats; conditions: rat, single 12.5 mg/kg dose
How it was run: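 Rats received a single dose of [14C]-labelled test compound and were sacrificed at timed points up to 24 h. Radioactivity in whole-body sections (brain, striatum, blood) was quantified by phosphoimager against 14C autoradiography standards. Results are μg equivalents/g tissue; limit of quantitation 0.051 μg equivalents/g.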

[4] = tested on: 231-BR cells; assay: 231-BR experimental brain metastasis prevention model; assay type: in vivo, nu/nu NRC mice; conditions: for Micrometastases Mean: vehicle 239
How it was run: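 Female nu/nu NRC mice, 5–7 weeks old, received 175,000 231-BR cells into the left cardiac ventricle. On day 3 they were randomised to test compound or vehicle (2% Cremophor EL, 2% N,N-dimethylacetamide in acidified pH 5 water). Brains were bisected sagittally; ten serial 10-micron sections every 300 microns through the right hemisphere were scored at 50×. Micro and large (>300 micron) lesions are given as mean per section, from two experiments combined, by mixed-model ANOVA with Dunnett adjustment.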

[5] = tested on: 231-BR cells; assay: Survival study in 231-BR brain metastasis model; assay type: in vivo, nu/nu NRC mice; conditions: 50 mg/kg
[6] = tested on: 231-BR cells; assay: Clonogenic survival assay with irradiation; assay type: cell-based, human; conditions: 40 nM, 2 h prior to irradiation, surviving fraction of 0.1
[7] = Preliminary dose finding experiments; assay type: in vivo; conditions: 75 mg/kg, intraperitoneally every other day, mice
[8] = phase I study in 40 patients ref 6; cited from earlier work
[9] = tested on: TP53 mutant cells; conditions: cited from earlier work

C[C@@H](Oc1cc(-n2cnc3ccc(CN4CCN(C)CC4)cc32)sc1C(N)=O)c1ccccc1C(F)(F)F [GSK461364A]
IC50 [1]: ~5 nM
pHH3 levels (Western blot) ([2]; 231-BR cells treated with 5 and 10 nM): increase in pHH3 levels
cleaved caspase 9 and cleaved caspase 3 (Western blot) ([2]; 231-BR cells treated with 5 or 10 nM): Cleaved caspase 9 and cleaved caspase 3 were observed
Tissue uptake, Brain ([3]; 0.5 h): 3.192 μg equivalents/g tissue
Tissue uptake, Brain (striatum) ([3]; 0.5 h): 4.283 μg equivalents/g tissue
Tissue uptake, Choroid plexus ([3]; 0.5 h): 32.560 μg equivalents/g tissue
Tissue uptake, Meninges ([3]; 0.5 h): 10.305 μg equivalents/g tissue
Tissue uptake, Blood (cardiac) ([3]; 0.5 h, listed as [^14C]GSK461364A, 12.5 mg/kg): 2.4 μg equivalents/g tissue and 2.396^a μg equivalents/g tissue
Drug uptake in the brain or striatum ([3]; 30 min post-injection): 3.2–4.3 μg equivalents/g of tissue
Tissue uptake, Blood (cardiac) ([3]; 2 h): 0.730 μg equivalents/g tissue
Tissue uptake, Brain ([3]; 2 h): 0.363 μg equivalents/g tissue
Tissue uptake, Brain (striatum) ([3]; 2 h): 0.522 μg equivalents/g tissue
Tissue uptake, Choroid plexus ([3]; 2 h): 9.734 μg equivalents/g tissue
Tissue uptake, Meninges ([3]; 2 h): 1.236 μg equivalents/g tissue
Tissue uptake, Blood (cardiac) ([3]; 6 h): 0.183 μg equivalents/g tissue
Tissue uptake, Brain ([3]; 6 h): 0.088 μg equivalents/g tissue
Tissue uptake, Brain (striatum) ([3]; 6 h): 0.225 μg equivalents/g tissue
Tissue uptake, Choroid plexus ([3]; 6 h): 2.790 μg equivalents/g tissue
Tissue uptake, Meninges ([3]; 6 h): 1.239 μg equivalents/g tissue
Tissue uptake, Brain ([3]; 24 h): 0.126 μg equivalents/g tissue
Tissue uptake, Brain (striatum) ([3]; 24 h): 0.288 μg equivalents/g tissue
Tissue uptake, Choroid plexus ([3]; 24 h): 2.342 μg equivalents/g tissue
Tissue uptake, Meninges ([3]; 24 h): 4.881 μg equivalents/g tissue
Tissue uptake, Blood (cardiac) ([3]; 24 h, BLQ = <0.051 μg equivalents/g, 12.5 mg/kg): undetectable
Tissue uptake, Blood (cardiac) ([3]; 24 h, BLQ = <0.051 μg equivalents/g, listed as [^14C]GSK461364A, 12.5 mg/kg): BLQ^b
Drug remaining in the brain ([3]; 24 h post-injection): 0.13–0.29 μg equivalents/ g
Micrometastases Mean ([4]; 25 mg/kg IP every other day for 27 days from day 3): 177 lesions/ section
reduction in micrometastases vs vehicle ([4]; 25 mg/kg, statistically insignificant): 26%
Micrometastases Mean ([4]; 50 mg/kg IP every other day for 27 days from day 3): 159 lesions/ section
decline in large brain metastases vs vehicle ([4]; 50 mg/kg, treatment started 3 days post-injection): 62%
prolonged survival ([5]; treatment started 3 days post-injection): 17%
survival compared to the vehicle control group ([5]; treatment started day 3, 7 or 14 post-injection): extended survival to the same extent
dose enhancement factor [6]: 1.5
toxicity in dose finding [7]: toxic causing acute weight loss
limiting toxicities [8]: neutropenia, thrombocytopenia and bone marrow suppression
phospho-Histone H3 (pHH3) in circulating tumor cells [8]: Increased
sensitivity in TP53 mutant cells [9]: increased sensitivity
